From publication PMC6660416 (Cell, 2019)

Experiments:
5-HT2A-RLuc = assay: BRET association assay, 5-HT2A-RLuc and mVenus-nanobody; assay type: cell-based; settings: 5-HT at 1μM or above
MRGPRX2 = assay: Transcription factor reporter primary screen; assay type: cell-based; settings: MRGPRX2 activated by (+)-morphine, 4 hrs post-ligand addition
R7 tTA = assay: tTA reporter assay; assay type: cell-based; settings: increasing concentrations of DOX
How it was run: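 Six hours after transfection, cells were washed and dissociated with versene. They were resuspended in DMEM + 1% dialyzed FBS and plated on poly-L-lysine 384-well plates at 10,000 cells/well. Doxycycline HCl, prepared in plating media at 2x, was added for 20–22 hr overnight. Media was then removed and 1:20-diluted Bright-Glo luciferase reagent was added for luminescence read-out.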

5-HT2A-Gαq = 5-HT2A-Gαq (Homo sapiens, UniProt P28223+P50148); assay: Saturation radioligand binding assay with [3H]LSD

## NCCc1c[nH]c2ccc(O)cc12 [5-HT, serotonin]
5-HT2A-RLuc
  effect of agonist on VGS-Nb2 association to 5-HT2A: no effect

## CN1CC[C@@]23c4c5ccc(O)c4O[C@@H]2[C@H](O)C=C[C@@H]3[C@@H]1C5 [(+)-morphine]
MRGPRX2
  SRE minimal promoter luciferase response: 5 fold
  SRF minimal promoter luciferase response: 5 fold

## C[C@H]1c2cccc(O)c2C(=O)C2=C(O)[C@]3(O)C(=O)C(C(N)=O)=C(O)[C@@H](N(C)C)[C@@H]3[C@@H](O)[C@@H]21 [DOX, doxycycline]
R7 tTA
  sensitivity of R7 consensus tTA to doxycycline in TETO7-Rluc reporter: completely resistant

## [3H]CN1C[C@H](C(=O)N(CC)CC)C=C2c3cccc4[nH]cc(c34)C[C@H]21 [[^3H]LSD, [N-Methyl-^3H]-Lysergic Acid Diethylamide]
5-HT2A-Gαq; 5HT2A-Gaq membrane + 5uM VGS-Nb2
  BMax: 1993 fmol/mg
5-HT2A-Gαq; 5HT2A-Gaq membrane, vehicle
  BMax: 1333 fmol/mg
